In the library only some 2.2% were active in any assay of this set; here they are far more common.
TCR-CD3 inh = human TCR-CD3 binding inhibition; inhibition, % at 9.4 µM; TAMRA-labeled TCR probe fluorescence, biochemical; AID 651800; hit rate 0.37% among 360,000;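 further: recombinant mutant TCR 2C K166C tagged with TAMRA read by polarization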
SIAE primary = inhibitors of human sialic acid acetylesterase SIAE. Q9HAT2. SIAE FP-Rh probe binding, fluorescence polarization. inhibition, % at 9.66 µM. hit rate 0.69% among 370,000. AID 1053197;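 active means inhibition above a cutoff: mean of compounds within the control limits plus 3 SD of those, cut at about 17% in these data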
ABHD4 inh = inhibitors of mouse ABHD4; purified mABHD4, FP-Rh probe fluorescence polarization; hit rate 0.54% among 370,000; inhibition, % at 8.92 µM;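 active means inhibition exceeding the mean over every tested compound plus 3 SD, cut at about 30% in these data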
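Assay system: mouse ABHD4 enzyme, wild type / Also added: fluorescent activity-based probe FP-Rh / Doses: single nominal dose of 8.92 µM, 0.89% DMSO final / Timing: 45 min compound pre-incubation plus 60 min probe step, 25 °C / Signal: FP readout, ex 525 nm / em 598 nm / Control set: S159A mutant/DMSO as 100%, compound-well median as 0%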
TDP2 inh = TDP2 (human) inhibition, absorbance primary screen; recombinant TDP2, T5PNP hydrolysis, p-nitrophenol absorbance 415 nm; hit rate 0.34% among 370,000; O95551; inhibition, % at 12.8 µM;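 active means inhibition above the mean of all tested compounds plus 3 SD, set per campaign, cut at about 25% in these data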
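System – recombinant human TDP2 · Amount – 120 nM TDP2 per well · Buffer or medium – Mg2+-containing Tris-HCl buffer, pH 7.5 · Reagent – T5PNP substrate, 5 mM · Dosing – 12.8 µM single point, 1% DMSO · Incubation – 2 h at 37 °C · Measured by – epi absorbance · Read-out basis – percent inhibition · Benchmarks – high control without enzyme, low control DMSO plus TDP2 · Repeats – singlicate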
HTRA1 inh = HTRA1 (human) protease inhibition; Q92743; recombinant HTRA1, FP-rhodamine activity-based probe, fluorescence polarization; inhibition, % at 5.96 µM; hit rate 0.5% among 340,000; in the data active means inhibition above about 36%
Target sequence (Q92743 whole entry, looked up): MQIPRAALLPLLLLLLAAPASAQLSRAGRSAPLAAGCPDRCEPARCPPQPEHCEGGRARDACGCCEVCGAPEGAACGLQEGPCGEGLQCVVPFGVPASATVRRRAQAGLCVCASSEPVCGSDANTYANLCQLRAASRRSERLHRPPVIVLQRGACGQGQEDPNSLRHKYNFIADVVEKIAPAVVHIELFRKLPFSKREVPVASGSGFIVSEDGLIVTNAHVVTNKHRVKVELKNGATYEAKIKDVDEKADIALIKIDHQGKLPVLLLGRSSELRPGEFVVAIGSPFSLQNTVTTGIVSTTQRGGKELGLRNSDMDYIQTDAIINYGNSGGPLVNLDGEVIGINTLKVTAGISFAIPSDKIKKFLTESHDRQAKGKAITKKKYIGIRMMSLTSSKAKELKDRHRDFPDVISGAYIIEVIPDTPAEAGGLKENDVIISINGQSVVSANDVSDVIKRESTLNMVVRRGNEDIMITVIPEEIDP
LEDGF integ inh = blocks HIV-1 LEDGF/p75-dependent DNA integration; inhibition, % at 3.7 µM; AID 743269; hit rate 0.64% among 370,000; TR-FRET IN-LEDGF/p75 DNA integration, Eu/Cy5;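 active means inhibition above the screen-wide mean plus 3 SD, cut at about 13% in these data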;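 further: signal is the Cy5 over europium emission ratio at 671 and 618 nm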
HTRA1 inh conf = confirmation of human HTRA1 inhibitors; shares compounds with HTRA1 inh; recombinant HTRA1, FP-rhodamine activity-based probe, fluorescence polarization; inhibition, % at 5.96 µM; hit rate 66% among 1,600;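 active means mean inhibition over three repeats above a set limit taken from the earlier primary screen, cut at about 37% in these data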;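 further: inhibitors block probe binding so polarization drops and inhibition rises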
BSA probe FL = counter-screen for TCR-CD3 interaction inhibitors: BSA probe. shares compounds with TCR-CD3 inh. TAMRA-labeled BSA probe fluorescence counterscreen. inhibition, % at 9.4 µM. hit rate 10% among 1,200; in the data active means inhibition above about 23%
TCR-CD3 inh conf = confirmation of human TCR-CD3 interaction inhibitors | shares compounds with TCR-CD3 inh | TAMRA-labeled TCR probe fluorescence binding assay | inhibition, % at 9.4 µM | hit rate 48% among 1,200
ABHD4 confirm = ABHD4 (mouse) inhibition, FP confirmation; shares compounds with ABHD4 inh; purified mABHD4, FP-Rh probe fluorescence polarization; inhibition, % at 8.92 µM; hit rate 55% among 1,800; AID 720658;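 active means mean inhibition across replicates above the hit cutoff set in the primary screen, cut at about 30% in these data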
IN multimer act = counter-screen for LEDGF/p75 integration inhibitors: HIV-1 integrase multimerization activators; hit rate 17% among 2,000; activation, % at 7.7 µM; TR-FRET HIV-1 integrase multimerization, biochemical; shares compounds with LEDGF integ inh; in the data active means activation above about 8.9%
TRFRET interf = counter-screen for LEDGF/p75 integration inhibitors: TR-FRET optical interference; inhibition, % at 7.7 µM; 2,000 tested, under 10 active; shares compounds with LEDGF integ inh; TR-FRET optical interference counterscreen, HIV-1 IN multimerization;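 active means inhibition above the mean over all tested compounds plus 3 SD, which no compound reached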
LEDGF integ conf = confirmation of HIV-1 LEDGF/p75-dependent integration inhibitors; shares compounds with LEDGF integ inh; TR-FRET LEDGF/p75-dependent HIV-1 integration, biochemical; inhibition, % at 3.7 µM; hit rate 36% among 2,000; in the data active means inhibition above about 14%
SIAE inh conf = human SIAE inhibition, confirmation; shares compounds with SIAE primary; SIAE FP-Rh activity-based probe, fluorescence polarization; inhibition, % at 9.66 µM; hit rate 13% among 2,300;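 active means mean inhibition of the replicates above the hit cutoff set in the primary screen, cut at about 17% in these data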;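 further: inhibitors lower polarization as more probe stays unbound to SIAE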
Of the large screens only hits and unclear results are named; the others gave an inactive call (follow-up assays come after a bar, where shown). Unless noted, no stated cut-off is given here; in the data, active means inhibition above about 19%; inactive means the rest.

COc1cc(OC)c(C2Nc3cccc4cccc(c34)N2)c(OC)c1	SIAE primary 21, ABHD4 inh 50, HTRA1 inh 52 | HTRA1 inh conf inactive | ABHD4 confirm 36 | SIAE inh conf inactive
Cc1sc2nc(COC(=O)CNC(=O)c3ccccc3Cl)[nH]c(=O)c2c1C	none (no result: TCR-CD3 inh, HTRA1 inh)
CC(CNC(=O)CC[C@H]1O[C@@H](n2cnc3c(NC(=O)c4ccccc4)ncnc32)[C@H](O)[C@@H]1O)c1ccccc1 (some centres not stated)	none (no result: HTRA1 inh)
O=S1(=O)c2cc(Cl)ccc2N2CCC[C@@H]2CN1Cc1ccc(Cl)c(Cl)c1	none (no result: HTRA1 inh)
CC(=O)N1CCCN(C(=O)CN2C(=O)CC(C)(C)S(=O)(=O)c3ccccc32)CC1	none (no result: TCR-CD3 inh, HTRA1 inh)
CCNc1ccc2noc3c2c1C(=O)c1ccccc1-3	TCR-CD3 inh 126, SIAE primary 98, ABHD4 inh 122, HTRA1 inh 123 | HTRA1 inh conf 112 | BSA probe FL active | TCR-CD3 inh conf 187 | ABHD4 confirm 116 | SIAE inh conf 91
CCN(CC)c1ccc(/C=C(\C#N)c2ccccn2)cc1	none (no result: TCR-CD3 inh, SIAE primary, ABHD4 inh, TDP2 inh, LEDGF integ inh)
Cn1c(=O)c(NCCO)c2c3c(cccc31)C(=O)c1ccccc1-2	TCR-CD3 inh 71, SIAE primary 58, ABHD4 inh 93, HTRA1 inh 60 | HTRA1 inh conf 72 | BSA probe FL 117 | TCR-CD3 inh conf 80 | ABHD4 confirm 85 | SIAE inh conf 117
COCCSc1ncccc1-c1nc2ccccc2[nH]1	none (no result: TCR-CD3 inh, HTRA1 inh)
O=C1c2ccccc2-c2onc3ccc(N4CCCC4)c1c23	TCR-CD3 inh 111, SIAE primary 76, ABHD4 inh 99, HTRA1 inh 91 | HTRA1 inh conf inactive | BSA probe FL 186 | TCR-CD3 inh conf 145 | ABHD4 confirm 70 | SIAE inh conf 56
O=C(CCc1ccccc1)N[C@H]1[C@H](O)CCC[C@]12C(=O)N(Cc1ccccc1)c1ccccc12	none (no result: TCR-CD3 inh, HTRA1 inh)
Cn1c(=NC(=O)c2ccc(S(=O)(=O)N3CCCc4ccccc43)cc2)sc2cc(S(C)(=O)=O)ccc21	none
Oc1ccc(CCNc2c3ccccc3nc3ccccc23)cc1O	TCR-CD3 inh 21, SIAE primary 19, HTRA1 inh 62 | HTRA1 inh conf 84 | SIAE inh conf 29
Cc1cc(C(=O)COc2cccc3cccnc23)c(C)n1C	SIAE primary 23, ABHD4 inh 74, HTRA1 inh 80 | HTRA1 inh conf inactive | ABHD4 confirm inactive | SIAE inh conf inactive
CCOC(=O)C(=O)Nc1nc(-c2ccccc2)c(-c2ccccc2)o1	none
Cc1cnc(C(=O)OCC(=O)c2ccc(-c3ccccc3)cc2)cn1	none
COc1ccccc1CCNS(=O)(=O)CCNC(=O)c1ccccc1	none
COc1cc(/C=C/c2ccc3c(Br)cc(Br)c(O)c3n2)ccc1O	SIAE primary 28, HTRA1 inh 44 | HTRA1 inh conf inactive | SIAE inh conf inactive
CN=c1scc(C)n1/N=C/c1ccc(O)c(O)c1O	TCR-CD3 inh 53, SIAE primary 19, ABHD4 inh 41, HTRA1 inh 39, LEDGF integ inh 57 | HTRA1 inh conf 60 | BSA probe FL inactive | TCR-CD3 inh conf 65 | ABHD4 confirm inactive | IN multimer act 33 | TRFRET interf inactive | LEDGF integ conf 40 | SIAE inh conf inactive
Cn1c(=O)c(NCCc2ccccc2)c2c3c(cccc31)C(=O)c1ccccc1-2	TCR-CD3 inh active, SIAE primary 170, ABHD4 inh 198, HTRA1 inh 146 | HTRA1 inh conf 149 | BSA probe FL active | TCR-CD3 inh conf active | ABHD4 confirm active | SIAE inh conf 160
COc1ccccc1Nc1ccc2c(O)cc(S(=O)(=O)O)cc2c1	TCR-CD3 inh 40, SIAE primary 28, ABHD4 inh 86, HTRA1 inh 69, LEDGF integ inh 36 | HTRA1 inh conf 53 | SIAE inh conf 53
CCOC(=O)[C@]12CCCC3=C1N(CCC3)C(=O)[C@@H](CC(=O)NCc1ccc(OC)c(OC)c1)C2	none (no result: TCR-CD3 inh, HTRA1 inh)
CC(=NNC(=S)N1CCCC1)c1ccccn1	none
CCn1c(CSc2n[nH]c(N)n2)nc2cc(C(=O)O)ccc21	TCR-CD3 inh 94, SIAE primary 36, HTRA1 inh 43 | HTRA1 inh conf 67 | BSA probe FL 137 | TCR-CD3 inh conf 97 | SIAE inh conf 31
Cc1occc1-c1nnc(SCC(=O)NCCc2ccccc2)n1Cc1ccccc1	none
COc1ccc(CC(=O)NCC2CCN(C(=O)C(=O)c3cc4ccccc4o3)CC2)cc1	none (no result: HTRA1 inh)
Oc1ccc(/C=N/N(c2ccccc2)c2ccccc2)c(O)c1O	SIAE primary 20, ABHD4 inh 39, HTRA1 inh 68, LEDGF integ inh 26 | HTRA1 inh conf 79 | ABHD4 confirm 30 | IN multimer act inactive | TRFRET interf inactive | LEDGF integ conf 16 | SIAE inh conf inactive
O=C(NCCO)c1nc2ccccc2s1	none
COc1ccc(C(=O)N/N=C/c2ccc(OC)c(COc3ccccc3)c2)cc1	none
CCCCn1c(=O)[nH]c2nc3cc(N)ccc3nc2c1=O	TCR-CD3 inh 21, SIAE primary 31, ABHD4 inh 68, HTRA1 inh 42, LEDGF integ inh 17 | HTRA1 inh conf 37 | ABHD4 confirm 44 | IN multimer act inactive | TRFRET interf inactive | LEDGF integ conf inactive | SIAE inh conf inactive
